Assay results gathered from unrelated publications.
Each line is one published result; the experiments were not run side by side.
Cell line: A549
Read-out: cell growth or viability

SMILES | method | time | setting | IC50
CN1CCN(CCn2cccc2/C=N/NC(=O)Nc2cc3c(Nc4ccc(F)c(Cl)c4)ncnc3cc2O[C@H]2CCOC2)CC1 | MTT | 72 h |  | 3.02 µM
COc1ccccc1OCCNC[C@@H](O)COc1cccc2[nH]c3ccccc3c12 | CCK-8 |  |  | 23.4 µM
COc1cc2ncnc(Nc3ccc(F)c(Cl)c3)c2cc1NC(=O)N/N=C/c1cccn1CCCN1CCN(C)CC1 | MTT | 72 h |  | 3.23 µM
COc1ccccc1/C=C/CNCC(O)COc1cccc2ccccc12 (centres unmarked) | CCK-8 | 72 h |  | 16.9 µM
C=CC(=O)Nc1cc(Nc2nc(N3CCc4sccc4C3)c3cccnc3n2)c(OC)cc1N1CCN(CC)CC1 | MTT |  |  | 1.42 µM
COc1cccc(C(=O)O[C@@H]2CN3Cc4c(cc5c(c4OC)OCO5)[C@@]24C=C[C@H](OC)C[C@@H]34)c1 | WST-1 |  |  | > 10 µM
C#Cc1cccc(Nc2ncnc3cc(OCCOC)c(OCCOC)cc23)c1 | MTT |  |  | 19.4 µM
COc1ccccc1/C=C/CNCC(O)COc1ccc2c(c1)[nH]c1ccccc12 (centres unmarked) | CCK-8 | 72 h |  | 6.8 µM
Cc1c(OCC(F)(F)F)ccnc1COc1ccc(NC(=O)Nc2cc(F)cc(F)c2)cc1 | MTT | 72 h |  | 7.67 µM
CC1=C(O)C(=O)C=C2C1=CC=C1[C@@]2(C)CC[C@@]2(C)[C@@H]3C[C@](C)(C(=O)OCCCCCCCCO)CC[C@]3(C)CC[C@]12C | MTT | 48 h |  | 4.13 µM
CN(C)c1ccc2cc(C(=O)N[C@@H](CCCNC(=N)CCl)C(=O)NCc3ccccc3)ccc2c1 |  | 48 h |  | 9.7 µM
COc1cc2ncnc(Nc3ccc(F)c(Cl)c3)c2cc1NC(=O)N/N=C/c1cccn1CCN1CCN(C)CC1 | MTT | 72 h |  | 2.34 µM
Nc1ccc(Cl)c[n+]1[Pt-2]([Cl])([Cl])[n+]1cc(Cl)ccc1N | MTT | 48 h |  | 6.34 µM
Cc1ccc(C)n1-c1ccc(C(=O)NNC=O)cc1 | MTT | 72 h |  | 219 µM
NNc1nc(Nc2ccccc2)nc(Nc2ccc(Br)cc2)n1 | SRB | 72 h |  | > 30 µM
C=CC1=C(C)c2cc3[nH]c(cc4nc(cc5[nH]c(cc1n2)c(C)c5CCC(=O)O)C(CCC(=O)O)=C4C)c(C)c3C=C |  | 4 h | dark | > 100 µM
Cc1cccc(NC(=O)NNC(=O)c2ccc(Nc3nccc(-c4ccccn4)n3)cc2)c1 | MTT |  |  | > 40 µM
O=C(NC(=S)N1CCCCC1)c1ccc2ccccc2c1 |  | 48 h |  | 5.95 µM
C=CC(=O)Nc1cc(Nc2nc(N3CCc4sccc4C3)c3cccnc3n2)c(OC)cc1N1CCC(N(C)C)CC1 | MTT |  |  | 0.393 µM
COc1cc2ncnc(Nc3ccc(F)c(Cl)c3)c2cc1NC(=O)N/N=C/c1cccn1CCCN1CCCCC1 | MTT | 72 h |  | 3.08 µM
O=C1Nc2ccc(F)cc2/C1=N/NC(=O)c1cc2ccccc2[nH]1 |  |  |  | > 30 µM

SMILES | method | time | setting | IC50
CCC(=O)Nc1cc(Nc2nc(N3CCc4sccc4C3)c3cccnc3n2)c(OC)cc1N1CCN(CCO)CC1 | MTT |  |  | > 50 µM
O=C(/N=C1\SCC(=O)N1C1CCCCC1)c1ccc2ccccc2c1 |  | 48 h |  | 18.8 µM
O=[N+]([O-])c1ccc(-c2csc(Nc3ccc4c(O)ncnc4c3)n2)cc1 | MTT |  |  | 17.9 µM
COc1ccccc1OCCN(C)CC(O)COc1cccc2[nH]c3ccccc3c12 (centres unmarked) | CCK-8 | 72 h |  | 33.3 µM
CC(C)Cc1ccc(-c2nn(-c3ccc(S(C)(=O)=O)cc3)cc2/C=N\N=C2/NC(=O)CS2)cc1 | MTT | 48 h |  | 3.44 µM
C=C(Cl)C(=O)Nc1cc(Nc2nc(N3CCOCC3)c3sccc3n2)c(OC)cc1N(C)CCN(C)C | MTT |  |  | 0.107 µM
O=C(N/N=C/c1cccn1CCN1CCCC1)Nc1cc2c(Nc3ccc(F)c(Cl)c3)ncnc2cc1O[C@H]1CCOC1 | MTT | 72 h |  | 2.39 µM
O=C(Nc1nnc(-c2cc3ccccc3[nH]2)s1)c1cc2c([nH]c3ccccc32)c(-c2ccc(F)cc2)n1 | MTT | 72 h |  | 3.64 µM
Cc1c(OCC(F)(F)F)ccnc1COc1ccc(NC(=O)Nc2ccc(Cl)c(C(F)(F)F)c2)cc1 | MTT | 72 h |  | 4.35 µM
COc1cccc(/C=C2\SC(=S)N(CC(=O)Nc3ccccc3)C2=O)c1 | MTT |  |  | 32 µM
COc1ccnc(COc2ccc(NC(=O)Nc3ccc(Cl)c(C(F)(F)F)c3)cc2)c1OC | MTT | 72 h |  | 15.4 µM
O=C(NC(=S)Nc1ccccc1)c1ccc2ccccc2c1 |  | 48 h |  | 6.86 µM
CN(C)CCCn1cccc1/C=N/NC(=O)Nc1cc2c(Nc3ccc(F)c(Cl)c3)ncnc2cc1O[C@H]1CCOC1 | MTT | 72 h |  | 6.17 µM
COC(C)(C)CCC[C@](C)(O)[C@H]1CC[C@]2(C)[C@@H]1[C@H](O)C[C@@H]1[C@@]3(C)CC[C@H](O)C(C)(C)[C@@H]3CC[C@]12C | MTT | 72 h |  | 4.88 µM
COc1ccc(-c2nc(C(=O)Nc3nnc(-c4cc5ccccc5[nH]4)s3)cc3c2[nH]c2ccccc23)cc1 | MTT | 72 h |  | 2.82 µM
CC(=O)O[C@H]1C(=O)[C@@]2(C)[C@H]([C@H](OC(=O)c3ccccc3)[C@]3(O)C[C@H](OC(=O)[C@H](O)[C@@H](NC(=O)c4ccccc4)c4ccccc4)C(C)=C1C3(C)C)[C@]1(OC(C)=O)CO[C@@H]1C[C@@H]2O | CCK-8 | 72 h |  | 0.0206 µM
COc1ccc2c(c1)/C(=N/NC(=O)c1cc3ccccc3[nH]1)C(=O)N2 |  |  |  | 6.68 µM
CCNC(=O)NNC(=O)c1ccc(Nc2nccc(-c3ccc(Cl)cc3)n2)cc1 | MTT | 24 h |  | > 40 µM
CCC(=O)Nc1cc(Nc2nc(N3CCOCC3)c3sccc3n2)c(OC)cc1N(C)CCN(C)C | MTT |  |  | > 50 µM
CC1=C(O)C(=O)C=C2C1=CC=C1[C@@]2(C)CC[C@@]2(C)[C@@H]3C[C@](C)(C(=O)OCCCOc4ccccc4)CC[C@]3(C)CC[C@]12C | MTT | 48 h |  | 5.39 µM
